Experimental data: ChEMBL document CHEMBL1140479, “NO donors. Part 16: investigations on structure-activity relationships of organic mononitrates reveal 2-nitrooxyethylammoniumnitrate as a high potent vasodilator” (Bioorg Med Chem Lett, 2007)

Assay: Vasodilatory effect in pig pulmonary artery assessed as inhibition of PGF2-alpha-induced contraction
Format: functional, tissue-based, Sus scrofa
Conditions: for pD2: Sus scrofa
How it was run: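 Porcine lungs from slaughterhouse; small pulmonary artery branches cut into rings (2–3 mm long, 1.5–2 mm diameter), tension measured in organ baths. Rings precontracted with PGF2α; test compounds added cumulatively at contraction plateau (up to 1 mM), DMSO as solvent. Endothelium checked by 10 nM bradykinin relaxation; denuded rings by gentle rubbing, pretreated with 0.2 mM L-NAME. Potency expressed as pD2.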

Structure (SMILES) | EC50 | pD2
O=[N+]([O-])OCc1ccccc1 | 0.412 µM | 6.34
O=[N+]([O-])OCC(CO)(CO)CO [PENTAERYTHRITYL MONONITRATE] | 72.5 µM | 4.14
O=[N+]([O-])O[C@H]1CO[C@H]2[C@@H]1OC[C@H]2O[N+](=O)[O-] [ISOSORBIDE DINITRATE] | 0.424 µM | 6.37
COC(=O)CCO[N+](=O)[O-] | 1.03 µM | 5.99
CC(C)CO[N+](=O)[O-] | 87.7 µM | 4.01
CC(O[N+](=O)[O-])C(=O)c1ccccc1 (stereo unspecified) | 1.54 µM | 5.81
NCCO[N+](=O)[O-] [AMINOETHYL NITRATE] | 0.0315 µM | 7.5
CC(C)(CO[N+](=O)[O-])C(=O)O | 14.7 µM | 4.83
CCCCO[N+](=O)[O-] | 141 µM | 3.85
O=[N+]([O-])OCCS(=O)(=O)O | 33.5 µM | 4.48
O=[N+]([O-])OC1COC2C(O)COC12 (stereo unspecified) | 33.2 µM | 4.48
O=[N+]([O-])OCC(CO[N+](=O)[O-])O[N+](=O)[O-] [NITROGLYCERIN] | 0.0356 µM | 7.44
O=C(O)CCO[N+](=O)[O-] | 9.56 µM | 5.02
